The data set can be described thus: Toxicity liver stage against HepG2, at 10uM. In kind it is cell-based. Also on record: test concentration 10 uM, cell line HepG2-A16-CD81EGFP. To be noted: human, HepG2-A16-CD81EGFP cells; read-out: INHIBITION
An outline of the steps:
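Uninfected HepG2-A16-CD81EGFP cells, 3 × 10^3 per well, 1536-well, plated on prespotted compound at 10 μM final, parasite-free screening media added to match infected plates; puromycin 10 μM positive, DMSO 0.5% negative; run in parallel with 48 h PbLuc assay at 37 °C, 5% CO2; viability by CellTiter-Glo luminescence, normalized to controls.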
`O=C(N[C@@H]1CN(c2ncccn2)[C@@H]2CCCO[C@@H]21)c1cnccn1`: the cytotoxicity at 10 µM was -4.8%.
With `COCCC(=O)N1CCN(CC(C)C)c2nc(C)ccc2C1` the figure was 11.3%; with `CC(C)NC(=O)[C@H]1C[C@@H]2[C@@H](C1)OCCN2Cc1ccco1`, 4.08%; with `CC(C)n1ccnc1C1CCN(C(=O)c2ccccc2N(C)C)CC1`, 4.67%.
As for `CC(=O)N(Cc1noc(C)n1)C1CCN(Cc2c(C)noc2C)C1` (configuration not stated), the figure is -9.55%; as for `COCC(O)CN(C)c1ccnc2ccc(Cl)cc12` (configuration not stated), -5.93%.
As to `O=C(CCc1ccc(Cl)s1)NCc1nnc2n1CCCCC2`, the cytotoxicity at 10 µM was -6.1%.
Regarding `O=C(CN(C1=NCCCCC1)c1ccc(Cl)cc1)c1ccccc1`, the cytotoxicity at 10 µM came out at 12.2%.
As for `CSc1nc(N)c2c(n1)N=C1COC(=O)C1C2c1cccc(O)c1` (configuration not stated), the figure is 32.8%; as for `COCC(=O)N1CCN(Cc2cc(F)cc(Br)c2)CC1`, 15.8%; as for `CC(C)CC(=O)N1Cc2ccccc2CC1C(=O)Nc1nncs1` (configuration not stated), -154%.
As for `CCC(C)NC(=O)c1ccc(-c2ccco2)[nH]c1=O` (configuration not stated), the cytotoxicity at 10 µM is -5.05%.
As for `Cc1c(Br)cccc1CSc1nnc(CO)n1C`, the figure is -40.5%; as for `CC1CCc2nc(O)c(C(=O)NCc3ccncc3)cc2C1` (configuration not stated), -1.37%; as for `CNS(=O)(=O)CCCN1CCCC1c1noc(C)n1` (configuration not stated), -4.38%.
With `CS(=O)(=O)CCCSCc1ccc(Br)c(F)c1` the figure was 4.64%; with `CNC(=O)[C@@H]1COC[C@H]2CN(C(=O)COc3ccccc3)C[C@H]21`, -1.65%.
As for `c1ncc2c(n1)CN(Cc1nc(-c3ccsc3)no1)CC2`, the figure is -4.77%; as for `O=c1c2c(ncn1CCO)nc1n2CCC1`, -11.3%; as for `Cn1ncc2c(=O)[nH]c(CN3CCCC3c3ccccc3Cl)nc21` (configuration not stated), -4.8%.
Turning to `c1cc(CN2CCc3ncc(CN4CCOCC4)n3CC2)cs1`, the cytotoxicity at 10 µM is -0.269%.
As for `COc1ccc2c(c1)CCCN2C(=O)CNCC1CN(C)CCO1` (configuration not stated), the figure is 4.78%; as for `C[C@H](NC(=O)C1(N(C)Cc2ccccc2)Cc2ccccc2C1)C(N)=O`, 0.521%; as for `CCOCC1CN(Cc2cnn(C)c2)Cc2nn(C)cc21` (configuration not stated), 2.37%.
As for `Nc1nnnn1NCc1cccc(Cl)c1Cl`, the figure is 11.5%; as for `CC(Cn1cccn1)NCc1csc(-c2ncccn2)n1` (configuration not stated), -14.7%.
As for `CCc1ocnc1C(=O)N1CCC2(CC1)OCC(C)O2` (configuration not stated), the figure is 4.44%; as for `Fc1ccc(CN2CCCC2Cn2cccn2)c2ncccc12` (configuration not stated), -5.11%; as for `O=C1CC(NS(=O)(=O)c2ccc3ccccc3c2)CN1` (configuration not stated), 3.94%.
On to `Cc1ccc(CN2CCC3(CC2)C(=O)N(CC(C)C)CCN3C)s1`, for which the cytotoxicity at 10 µM is -3.63%.
As for `NC(=O)NC(CC(=O)NCCc1cccc(F)c1)c1ccccc1` (configuration not stated), the figure is -0.862%.
With `O=C([C@H]1C[C@H]2OCC[C@H]2N(CCc2ccccc2)C1)N1CCCCO1` the figure was 0.307%; with `CC(CNC(=O)c1cn(-c2ccccc2)nn1)Cn1cccn1` (configuration not stated), -41.6%.
For the compound `NCC1CN(C(=O)Cn2ncc(N3CCCCC3)cc2=O)CCO1` (configuration not stated), the cytotoxicity at 10 µM was -8.27%.
As for `Cc1cccc(CN2CCC3(CCN(c4ncccn4)C3)C2=O)c1` (configuration not stated), the figure is 1.44%.
As for `CCn1c(C)nnc1CN(C)C1CCN(CCc2cccs2)C1` (configuration not stated), the figure is -7.12%; as for `Cc1ccc(OCc2occc2C(=O)N2CCOC(C(=O)O)C2)cc1` (configuration not stated), -2.14%.
With `Cc1nn(C)c(C)c1CC(=O)NCc1ccnc(N2CCOCC2)c1` the figure was -14.7%; with `O=C(NCc1ccc(Cl)cc1)[C@@H]1Cc2[nH]cnc2CN1CC1CC1`, 3.67%; with `CC(C)c1cc(NCC(O)c2ccc(F)cc2)n2nccc2n1` (configuration not stated), 0.255%.
Regarding `O=C(O)c1cc2c(nc1-c1ccsc1)CCN(C(=O)C1CC1)CC2`, the cytotoxicity at 10 µM was determined as 14.4%.
As for `CC(NC(=O)N1CCN(c2ccccc2O)CC1)c1nncn1C` (configuration not stated), the figure is -6.01%; as for `O=C(c1cccc(N2CCCC2=O)c1)N1CCCC(n2cncn2)C1` (configuration not stated), -12%; as for `Cn1cc(-c2ncnc3c2CCN(CC2CCOC2)CC3)cn1` (configuration not stated), -112%.
With `CC(=O)NCC(=O)N1CCc2c(CNc3ncccn3)cncc2C1` the figure was 1.59%; with `COCCN(C)C(=O)c1ccc2onc(-c3coc(C)n3)c2c1`, -144%.
With `CC1CCC(NC(=O)CNC2(c3ccc(Br)cc3)CCOCC2)CC1` (configuration not stated) the figure was 3.46%.
Take `CCCn1nnnc1CSc1nccn1CC`: the cytotoxicity at 10 µM was -5.15%.
For the compound `CCOCC1COCCC12CCN(C(=O)CCOC)CC2` (configuration not stated), the cytotoxicity at 10 µM was -6.4%.
As for `Oc1ccc2oc3c(c2c1CN1CCOCC1)CCCC3`, the figure is -0.499%.
With `CC(C)c1cc(C(=O)N2CCN(c3cccc(C(=O)O)c3)CC2)n(C)n1` the figure was -2.95%; with `CC1(C)COCCN1C(=O)Cc1cc(Cl)c2c(c1)OCCO2`, 1.54%; with `Cc1c(C(=O)N2CCC(c3nc(C)n4ccsc34)CC2)cnn1C`, -4.41%.
As for `CN(C)S(=O)(=O)NCc1cccnc1Oc1ccc(F)cc1F`, the figure is 8.49%; as for `COC[C@@]12CCO[C@@H]1CCN(C(=O)c1ccc(F)c(F)c1)C2`, -2.59%.
Consider `CC(C)(C)c1n[nH]c(C2CN(Cc3nnc(C4CCC4)o3)CCO2)n1` (configuration not stated), for which the cytotoxicity at 10 µM was -8.24%.
With `Fc1cccc(C2(CNC3CCCNC3)CCOCC2)c1` (configuration not stated), the cytotoxicity at 10 µM is 0.979%.
As for `O=C(CCOc1ccccc1F)NC1CCCN(c2ccccn2)C1` (configuration not stated), the figure is -5.67%.
With `N#Cc1cn(C2CC2)c(=O)n(CC(O)c2ccc(OC(F)F)cc2)c1=O` (configuration not stated) the figure was -2.22%.
With `CCCNCc1cc2c(C)cc(C)cc2n2c(=O)n(C)nc12` the figure was -3.09%.
Take `Cc1cc(NC(=O)NCc2cccnc2OC2CCCC2)n(C)n1`: the cytotoxicity at 10 µM is -1.07%.
As for `Cc1nc(CO[C@@H]2CN(Cc3cnn(C)c3)[C@@H]3COC[C@@H]32)cs1`, the figure is -7.06%; as for `CN(C)c1cc(C2CCCN2C(=O)c2ccc(=O)n(C)c2)ccn1` (configuration not stated), -23.9%.
With `CC(Cc1ccco1)NS(=O)(=O)N1CCCCCC1` (configuration not stated) the figure was 2.29%; with `O=C(Cc1ccccn1)N1CCN2C[C@H](OCCN3CCCC3)C[C@H]2C1`, -77.2%; with `NC(=O)Cn1ccnc1C1CCCN(Cc2cccc(Cl)c2F)C1` (configuration not stated), 7.81%.
With `N#Cc1ccsc1N1CCC(Sc2ccncc2)C1=O` (configuration not stated) the figure was -15.7%; with `Cc1occc1C(=O)NCC(=O)N1CCCC(c2ccccc2)CC1` (configuration not stated), 6.35%.
In the case of `O=c1cc(Cn2ccnc2)nc2n1CCCN(S(=O)(=O)C1CC1)C2`, the cytotoxicity at 10 µM came to 7.95%.
With `Cc1noc(CNc2ccc(CC(=O)N3CCSCC3)cc2)n1` the figure was -2.29%.
As for `CC(C)CCN1C[C@@H]2C[C@H](C(=O)NCc3ccccc3)[C@H](C1)O2`, the cytotoxicity at 10 µM was -2%.
As for `CCc1cccc(N2CCC(NC(=O)C3CCC3)CC2)c1`, the figure is 3.6%.
As for `COCC(=O)NC1CC2(CCN(CCN(C)C)CC2)c2ccccc21` (configuration not stated), the figure is -113%; as for `O=C(Cc1ccc2c(c1)CCC2)N1CCN(c2cnccn2)CC1`, -2.18%.
With `Cc1cnccc1-c1cnn(CCNC(=O)c2ccncc2)c1C1CC1` the figure was 6.95%; with `CCOCC1c2c(ncn2C)CCN1C(=O)c1cscn1` (configuration not stated), -98.2%.
As for `N#Cc1ccc(SCCC(=O)Nc2ccc(CC(N)=O)cc2)cc1`, the cytotoxicity at 10 µM was -5.25%.
With `Cn1nnnc1SCCNC(=O)C1CCN(C(=O)C2CCC2)CC1` the figure was -3.22%.
With `COCC(=O)N1C[C@@H](C)[C@](O)(C(C)C)C1` the figure was 1.69%; with `c1cc(COC[C@H]2CCC[C@]23CNCCO3)ccn1`, -99.1%.
As for `CC(C)c1nnc(NCc2ccsc2)o1`, the cytotoxicity at 10 µM was -0.19%.
As for `Cc1nc(C2CCCN2C(=O)c2ccc(N(C)C)nn2)no1` (configuration not stated), the figure is -12.9%; as for `Cc1n[nH]c(C)c1CCC(=O)N1CCC(O)(CN2CCOCC2)C1` (configuration not stated), 3.38%.
In the case of `OC1CCN(c2ccccc2NCc2nc(-c3cccs3)no2)CC1`, the cytotoxicity at 10 µM turned out to be 10.8%.
As for `O=C(Nc1ccccc1-c1ccccc1)NC1CCC2(C1)OCCO2` (configuration not stated), the figure is 8.84%.
As for `Cc1nn(C)c2ncc(S(=O)(=O)N3CCCC(C)CC3)cc12` (configuration not stated), the figure is 2.6%; as for `Cc1ccccc1CN(CCN(C)C)Cc1ccc(O)c(C(=O)O)c1`, 0.935%; as for `c1cc(CN2C[C@@H]3OCCN(CC4CCCO4)[C@@H]3C2)co1` (some centres not stated), 4.8%.
As for `CCC(CNC(=O)c1ccc(F)cc1F)N1CCc2ccccc2C1` (configuration not stated), the figure is 10.9%.
As for `CNC(=O)C1CN(C(=O)c2ccccc2)Cc2cn(C)nc21` (configuration not stated), the cytotoxicity at 10 µM is -1.5%.
With `COc1cc2c(cc1CNC(Cc1cccs1)c1nccs1)OCO2` (configuration not stated) the figure was -1.88%; with `Cc1nc(N)nc(N2CCOc3ccc(CO)cc3C2)c1C`, 4.23%.
With `CN1CCN(CCCNC(=O)CCc2nc3cc(Br)cnc3[nH]2)CC1` the figure was -124%; with `CCN(CCNS(=O)(=O)C1CCOCC1)C(=O)OC(C)(C)C`, -1.8%.
As for `Cc1c(CCC(=O)Nc2ccc(Cl)cn2)cnn1C`, the figure is 0.678%.
As for `CC(c1cccc(S(N)(=O)=O)c1)N(C)CCOC(C)(C)C` (configuration not stated), the cytotoxicity at 10 µM was -32.8%.
With `CCN(CC)S(=O)(=O)N1C[C@@H](c2ccccc2)[C@H]2[C@H]1CCCCCN2C` the figure was -10.4%.

Source of the values: ChEMBL document CHEMBL4513216, “Probing the Open Global Health Chemical Diversity Library for Multistage-Active Starting Points for Next-Generation Antimalarials” (ACS Infect Dis, 2020).
